Experiments:
Assay type in all cases: functional
[1] = test system: K562; assay: Growth inhibition of human K562 cells at 10^-5 M after 48 hrs by Sulforhodamine B assay relative to control; conditions: K562, 48 h, read-out: GI
In short: (§1)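 Single-dose screen at 10⁻⁵ M. Cells are preincubated 24 h at 37 °C in 5% CO2, then exposed to the compound, diluted from a DMSO stock into medium with gentamicin, for 48 h. Adherent cells are fixed with cold TCA (final 10%) and suspension cells with TCA (final 16%). Cells are stained with 0.4% SRB in 1% acetic acid and bound dye is read at 515 nm. Percent growth inhibition is taken against control wells and time-zero plates.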

[2] = test system: A498; assay: Growth inhibition of human A498 cells at 10^-5 M after 48 hrs by Sulforhodamine B assay relative to control; conditions: A498, 48 h, read-out: GI; in short: as §1
[3] = test system: SK-MEL-28; assay: Growth inhibition of human SK-MEL-28 cells at 10^-5 M after 48 hrs by Sulforhodamine B assay relative to control; conditions: SK-MEL-28, 48 h, read-out: GI
In short: (§2)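 Single-dose primary screen at 10⁻⁵ M across 49 lines. Cells were plated 24 h beforehand, with a TCA-fixed time-zero plate, then exposed 48 h at 37 °C, 5% CO2. Cells were fixed with cold TCA, stained with SRB and read at 515 nm. Percent growth was calculated against time-zero and untreated-control absorbances.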

[4] = test system: SF-539; assay: Growth inhibition of human SF539 cells at 10^-5 M after 48 hrs by Sulforhodamine B assay relative to control; conditions: SF-539, 48 h, read-out: GI; in short: as §2
[5] = test system: Malme-3M; assay: Growth inhibition of human MALME-3M cells at 10^-5 M after 48 hrs by Sulforhodamine B assay relative to control; conditions: read-out: GI; in short: as §1
[6] = test system: CCRF-CEM; assay: Growth inhibition of human CCRF-CEM cells at 10^-5 M after 48 hrs by Sulforhodamine B assay relative to control; conditions: read-out: GI; in short: as §1
[7] = test system: DU-145; assay: Growth inhibition of human DU145 cells at 10^-5 M after 48 hrs by Sulforhodamine B assay relative to control; conditions: DU-145, 48 h, read-out: GI; in short: as §1
[8] = test system: MOLT-4; assay: Growth inhibition of human MOLT4 cells at 10^-5 M after 48 hrs by Sulforhodamine B assay relative to control; conditions: MOLT-4, 48 h, read-out: GI; in short: as §2
[9] = test system: SK-OV-3; assay: Growth inhibition of human SKOV3 cells at 10^-5 M after 48 hrs by Sulforhodamine B assay relative to control; conditions: SK-OV-3, 48 h, read-out: GI; in short: as §2
[10] = test system: NCI-H322M; assay: Growth inhibition of human NCI-H322M cells at 10^-5 M after 48 hrs by Sulforhodamine B assay relative to control; conditions: read-out: GI; in short: as §2
[11] = test system: OVCAR-8; assay: Growth inhibition of human OVCAR8 cells at 10^-5 M after 48 hrs by Sulforhodamine B assay relative to control; conditions: OVCAR-8, 48 h, read-out: GI; in short: as §2
[12] = test system: MDA-MB-231; assay: Growth inhibition of human MDA-MB-231 cells at 10^-5 M after 48 hrs by Sulforhodamine B assay relative to control; conditions: MDA-MB-231, 48 h, read-out: GI; in short: as §1
[13] = test system: ACHN; assay: Growth inhibition of human ACHN cells at 10^-5 M after 48 hrs by Sulforhodamine B assay relative to control; conditions: read-out: GI; in short: as §1
[14] = test system: UACC-62; assay: Growth inhibition of human UACC62 cells after 48 hrs by Sulforhodamine B assay; conditions: UACC-62, 48 h
In short: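 Five-concentration stage in the […]-cell-line panel, using 10-fold or ½-log serial dilutions made from a DMSO stock (400-fold). Cells were preincubated 24 h at 37 °C, then drug-exposed 48 h. A time-zero plate was fixed with TCA at dosing, adherent cells were fixed with cold TCA (10% final), and protein was stained with SRB, absorbance 515 nm. GI50 was where [(Ti−Tz)/(C−Tz)]×100 = 50, from the percent growth vs log concentration plot, expressed as log10 GI50.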

[15] = test system: ACHN; assay: Growth inhibition of human ACHN cells after 48 hrs by Sulforhodamine B assay
In short: (§3)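 Five-concentration SRB assay using 10-fold or ½-log serial dilutions from a DMSO stock. Exposure is 48 h at 37 °C in 5% CO2 after 24 h preincubation. TCA fixation is followed by SRB staining and a reading at 515 nm. Percentage growth is computed from time-zero, control and treated absorbances. GI50 is the concentration where [(Ti−Tz)/(C−Tz)]×100 = 50, read from the plot against log concentration.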

[16] = test system: SF-268; assay: Growth inhibition of human SF268 cells after 48 hrs by Sulforhodamine B assay; conditions: SF-268, 48 h
In short: (§4)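 Cells were preincubated 24 h at 37 °C, 5% CO2, and a time-zero plate was TCA-fixed. Five concentrations were made by serial dilution from a DMSO stock (400-fold the top concentration) and incubated 48 h. Adherent cells were fixed with 10% final TCA and suspension cells with 16%. Plates were stained with 0.4% SRB and read at 515 nm. GI50 is the concentration giving 50% reduction in net protein increase versus control.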

[17] = test system: NCI-H226; assay: Growth inhibition of human NCI-H226 cells after 48 hrs by Sulforhodamine B assay; conditions: NCI-H226, 48 h; in short: as §4
[18] = test system: COLO 205; assay: Growth inhibition of human COLO205 cells after 48 hrs by Sulforhodamine B assay; conditions: COLO 205, 48 h; in short: as §3
[19] = Growth inhibition of human HCC2998 cells after 48 hrs by Sulforhodamine B assay; conditions: HCC 2998, 48 h; in short: as §3
[20] = test system: PC-3; assay: Growth inhibition of human PC3 cells after 48 hrs by Sulforhodamine B assay; conditions: PC-3, 48 h; in short: as §4
[21] = test system: SK-MEL-28; assay: Growth inhibition of human SK-MEL-28 cells after 48 hrs by Sulforhodamine B assay; conditions: SK-MEL-28, 48 h; in short: as §4
[22] = test system: MDA-MB-231; assay: Growth inhibition of human MDA-MB-231 cells after 48 hrs by Sulforhodamine B assay; conditions: MDA-MB-231, 48 h; in short: as §3
[23] = test system: DU-145; assay: Growth inhibition of human DU145 cells after 48 hrs by Sulforhodamine B assay; conditions: DU-145, 48 h; in short: as §3
[24] = test system: OVCAR-8; assay: Growth inhibition of human OVCAR8 cells after 48 hrs by Sulforhodamine B assay; conditions: OVCAR-8, 48 h; in short: as §4
[25] = test system: HL-60(TB); assay: Growth inhibition of human HL-60(TB) cells after 48 hrs by Sulforhodamine B assay; conditions: HL-60, 48 h
In short: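 Suspension cells pre-incubated 24 h at 37 °C, 5% CO2 before drug addition, with a time-zero plate fixed then. DMSO stocks diluted in medium with gentamicin to five concentrations (10-fold or ½-log steps); 48 h exposure. Settled cells fixed with TCA (final 16%), stained with SRB, dye dissolved in 10 mM Tris base, read at 515 nm. GI50 solved from [(Ti−Tz)/(C−Tz)]×100 = 50.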

[26] = test system: MDA-MB-468; assay: Growth inhibition of human MDA-MB-468 cells after 48 hrs by Sulforhodamine B assay; conditions: MDA-MB-468, 48 h; in short: as §4
[27] = test system: MCF7; assay: Growth inhibition of human MCF7 cells after 48 hrs by Sulforhodamine B assay; conditions: MCF7, 48 h; in short: as §3
[28] = test system: SN12C; assay: Growth inhibition of human SN12C cells after 48 hrs by Sulforhodamine B assay; in short: as §4
[29] = test system: Hs-578T; assay: Growth inhibition of human Hs578T cells after 48 hrs by Sulforhodamine B assay; in short: as §3

NNc1nc(-c2ccncc2)nc2sc3c(c12)CCCCCC3 showed an inhibition of growth at 10 µM [1] of 24.7%, an inhibition of growth at 10 µM [2] of 18.6% and an inhibition of growth at 10 µM [3] of 4.94%. The inhibition of growth at 10 µM [4] was -14.8%, the inhibition of growth at 10 µM [5] was 2.19% and the inhibition of growth at 10 µM [6] was 25.9%. For the same compound, the inhibition of growth at 10 µM [7] was -30.4%, the inhibition of growth at 10 µM [8] was 9.09% and the inhibition of growth at 10 µM [9] was 9.44%. The inhibition of growth at 10 µM [10] was 3.42%, the inhibition of growth at 10 µM [11] was 2.51% and the inhibition of growth at 10 µM [12] was 1.46%. The inhibition of growth at 10 µM [13] was 8.69%.
For c1ccc(-c2nc(N3CCOCC3)c3c4c(sc3n2)CCCCCC4)nc1, the GI50 [14] was 3.47 µM, the GI50 [15] was 4.47 µM and the GI50 [16] was 8.91 µM. It also gave a GI50 [17] of 5.01 µM, a GI50 [18] of 9.33 µM and a GI50 [19] of 6.92 µM. For the same compound, the GI50 [20] was 2.69 µM, the GI50 [21] was 11 µM and the GI50 [22] was 7.41 µM. It also gave a GI50 [23] of 6.92 µM, a GI50 [24] of 5.13 µM and a GI50 [25] of 4.47 µM. It also gave a GI50 [26] of 4.17 µM, a GI50 [27] of 3.02 µM and a GI50 [28] of 5.01 µM. It also gave a GI50 [29] of 3.39 µM.
Work on NNc1nc(-c2ccccn2)nc2sc3c(c12)CCCCCC3 yielded a GI50 [14] of 5.89 µM, a GI50 [15] of 4.9 µM and a GI50 [16] of 7.24 µM. It also gave a GI50 [17] of 10.2 µM, a GI50 [18] of 5.13 µM and a GI50 [19] of 8.32 µM. For the same compound, the GI50 [20] was 3.98 µM, the GI50 [21] was 14.8 µM and the GI50 [22] was 12.6 µM. For the same compound, the GI50 [23] was 9.55 µM, the GI50 [24] was 4.37 µM and the GI50 [25] was 4.47 µM. It also gave a GI50 [26] of 3.63 µM, a GI50 [27] of 3.8 µM and a GI50 [28] of 6.31 µM. It also gave a GI50 [29] of 11 µM.
Compound O=c1[nH]c(-c2ccncc2)nc2sc3c(c12)CCCCCC3 has a GI50 [14] greater than 100 µM, a GI50 [15] greater than 100 µM and a GI50 [16] greater than 100 µM. For the same compound, the GI50 [17] was greater than 100 µM, the GI50 [18] was greater than 100 µM and the GI50 [19] was greater than 100 µM. For the same compound, the GI50 [20] was greater than 100 µM, the GI50 [21] was greater than 100 µM and the GI50 [22] was greater than 100 µM. The GI50 [23] was greater than 100 µM, the GI50 [24] was greater than 100 µM and the GI50 [25] was greater than 100 µM. It also gave a GI50 [26] greater than 100 µM, a GI50 [27] greater than 100 µM and a GI50 [28] greater than 100 µM. For the same compound, the GI50 [29] was greater than 100 µM.
For Clc1nc(-c2ccccn2)nc2sc3c(c12)CCCCCC3, the inhibition of growth at 10 µM [1] was 20.2%, the inhibition of growth at 10 µM [2] was -18.4% and the inhibition of growth at 10 µM [3] was 10.7%. The inhibition of growth at 10 µM [4] was 2.75%, the inhibition of growth at 10 µM [5] was 5.75% and the inhibition of growth at 10 µM [6] was 27.6%. The inhibition of growth at 10 µM [7] was 77.5%, the inhibition of growth at 10 µM [8] was 32.3% and the inhibition of growth at 10 µM [9] was -5.16%. For the same compound, the inhibition of growth at 10 µM [10] was 15.5%, the inhibition of growth at 10 µM [11] was 12.9% and the inhibition of growth at 10 µM [12] was -16.9%. It also gave an inhibition of growth at 10 µM [13] of 120%.
With O=c1[nH]c(-c2ccccn2)nc2sc3c(c12)CCCCCC3 the GI50 [14] was 5.5 µM, the GI50 [15] was 5.25 µM and the GI50 [16] was 8.71 µM. It also gave a GI50 [17] greater than 100 µM, a GI50 [18] of 5.89 µM and a GI50 [19] of 26.3 µM. It also gave a GI50 [20] of 4.07 µM, a GI50 [21] of 6.03 µM and a GI50 [22] of 8.71 µM. The GI50 [23] was 6.76 µM, the GI50 [24] was 4.37 µM and the GI50 [25] was 3.39 µM. The GI50 [26] was 1.66 µM, the GI50 [27] was 2.45 µM and the GI50 [28] was 6.31 µM. It also gave a GI50 [29] of 6.46 µM.
